Laboratory results: ChEMBL document CHEMBL1143839, “Antiplasmodial activity of lauryl-lysine oligomers” (Antimicrob Agents Chemother, 2007)
pIC50: −log10 of the molar value.

Assays:
[1] = Toxicity against human erythrocytes assessed as hemolysis at 100 uM after 1 hr; assay type: cell-based, Erythrocyte; details: read-out: Activity
How it was run: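 Heparinized fresh human blood washed three times in PBS (200 × g, 2 min), mixed with compound in PBS to 4% hematocrit. Incubated 1 h at 37°C with stirring, then centrifuged. Supernatant absorbance read at 460 nm. PBS alone gave baseline and 0.4% Triton X-100 gave 100% lysis. At least two independent experiments.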

MDCK = assay: Cytotoxicity against dog MDCK cells after 3.5 hrs by Alamar blue assay; assay type: cell-based; details: Canis lupus familiaris
How it was run: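 Cells grown to confluence (~3 days) with different compound concentrations in parallel cultures. Viability then read by Alamar blue fluorescence 3.5 h after dye addition. Cycloheximide 10 µM added at start as positive control. IC50 taken as concentration reducing viability by 50%. At least two independent experiments in duplicate.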

[2] = Ratio of LC50 for erythrocytes to IC50 for Plasmodium falciparum W2; assay type: functional
[3] = Ratio of IC50 for dog MDCK cells to IC50 for Plasmodium falciparum W2; assay type: functional
Plasmodium falciparum = assay: Antiplasmodial activity against Plasmodium falciparum W2 as reduced [3H]hypoxanthine uptake after 18 hrs

SMILES | hemolysis at 1 h, 100 µM [1] | pIC50 (MDCK) | Ratio LC50/IC50 [2] | Ratio IC50 [3] | pIC50 (Plasmodium falciparum)
NCCCCCCCCCCCC(=O)NC(CCCCN)C(=O)NCCCCCCCCCCCC(=O)NC(CCCCN)C(=O)NCCCCCCCCCCCC(=O)NC(CCCCN)C(=O)NCCCCCCCCCCCC(=O)NC(CCCCN)C(=O)O (stereo not given) | 24.6% | < 4.12 | 126 | >47 | 5.80
NCCCCC(N)C(=O)NCCCCCCCCCCCC(=O)NC(CCCCN)C(=O)NCCCCCCCCCCCC(=O)NC(CCCCN)C(=O)NCCCCCCCCCCCC(=O)NC(CCCCN)C(=O)O (stereo not given) | 2.3% | < 3.57 | 1263 | >157 | 5.76
CCCCCCCCCCCC(=O)NC(CCCCN)C(=O)NCCCCCCCCCCCC(=O)NC(CCCCN)C(=O)NCCCCCCCCCCCC(=O)NC(CCCCN)C(=O)O (stereo not given) | 13.3% | 4.12 | 442 | 88 | 6.07
CCCCCCCCCCCC(=O)NC(CCCCN)C(=O)NCCCCCCCCCCCC(=O)NC(CCCCN)C(=O)NCCCCCCCCCCCC(=O)NC(CCCCN)C(=O)NCCCCCCCCCCCC(=O)NC(CCCCN)C(=O)O (stereo not given) | 26.1% | 4.43 | 2317 | 1052 | 7.10
NCCCCCCCCCCCC(=O)NC(CCCCN)C(=O)NCCCCCCCCCCCC(=O)NC(CCCCN)C(=O)NCCCCCCCCCCCC(=O)NC(CCCCN)C(=O)O (stereo not given) | 3.4% | 4.04 | 10734 | 650 | 6.85
CCCCCCCCCCCC(=O)NC(CCCCN)C(=O)NCCCCCCCCCCCC(=O)NC(CCCCN)C(=O)O (stereo not given) | 4.9% | < 4.00 | 288 | >28 | 5.45
NCCCCC(N)C(=O)NCCCCCCCCCCCC(=O)NC(CCCCN)C(=O)O (stereo not given) | < 0.1% | < 3.10 | >700 | >12 | 4.17
NCCCCC(N)C(=O)NCCCCCCCCCCCC(=O)NC(CCCCN)C(=O)NCCCCCCCCCCCC(=O)NC(CCCCN)C(=O)O (stereo not given) | < 0.1% | < 3.40 | >6300 | >51 | 5.11
NCCCCCCCCCCCC(=O)NC(CCCCN)C(=O)NCCCCCCCCCCCC(=O)NC(CCCCN)C(=O)O (stereo not given) | 0.14% | < 3.82 | 7714 | >32 | 5.33
